Data: PubChem BioAssay AID493230 (Broad Institute, 2011)
Values joined by “and” are separate entries in the source; they are usually repeats but may differ in a detail not shown here. Equal entries are not always repeated. Active and inactive are the calls of the source.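 The calls were made as follows: active = VEGF mRNA rise whose fitted curve reaches 40% activation within the highest concentration tested on that sample; inactive = the rest, including effects opposite to expected.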

Experiments:
[1] = system: U2OS VEGF mRNA induction, RT-PCR; experiment: activators raising VEGF transcript levels via HIF – cell-based, U2OS, RT-PCR, dry powder, set 3, orthogonal assay for HIF pathway activator project, dose response (AID 493230)
Summary of the method: (§1)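 Assay system: U2OS osteosarcoma cells / Medium: DMEM without phenol red, 10% FBS / Schedule: 24 h plating, then 24 h compound exposure at 37 °C / Technique: TaqMan RT-PCR, VEGF-A vs beta-actin / Benchmarks: DMSO control / Repeats: duplicates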

[2] = as above; settings: U2OS VEGF mRNA induction, RT-PCR; at 38 µM (top of the series)
Summary of the method: as §1

SMILES	AC40 [1]	activation [2]
C[C@@H](Nc1nc(-c2ccccn2)nnc1-c1ccccc1)C1CCCCC1	545 nM	–
C[C@@H](Nc1nc(-c2ccccn2)nnc1-c1ccccc1)c1ccccc1	1440 nM	–
Oc1ccc(CN2CCC3CCCCC3C2)c2cccnc12 (centres undefined)	1580 nM	–
O=C(NC1Cc2ccccc2C1)c1cc(-c2ccccc2)on1	–	-6% (inactive)
O=C(NC1CCc2ccccc2C1)c1cc(-c2ccccc2)on1 (centres undefined)	> 38000 nM (inactive)	–
Oc1ccc(CN2CCc3ccccc3C2)c2cccnc12	3020 nM and 6180 nM	–
c1ccc(-c2nnc(-c3ccccn3)nc2Nc2nc3ccccc3s2)cc1	427 nM	–
Cc1cccc(CNc2nc(-c3ccccn3)nnc2-c2ccccc2)c1	1480 nM	–
CC1CN(Cc2ccc(O)c3ncccc23)CC(C)O1 (centres undefined)	12500 nM	–
O=C(NCCCN1CCOCC1)c1cc(-c2ccccc2)on1	28000 nM	–
O=C(NCCCCO)c1cc(-c2ccccc2)on1	9040 nM	–
O=C(Nc1cn2ccccc2n1)c1cc(-c2ccccc2)on1	5310 nM	–
O=C(c1cc(-c2ccccc2)on1)N1CCN(c2ccncc2)CC1	35800 nM	–
Oc1ccc(CNC2CCc3ccccc32)c2cccnc12 (centres undefined)	27100 nM	–
Cc1cccc(NC(=O)c2cc(-c3ccccc3)on2)n1	> 38000 nM (inactive)	–
O=C(Nc1ncc2ccccc2n1)c1cc(-c2ccccc2)on1	29400 nM	–
c1ccc(-c2cccc(CNc3nc(-c4ccccn4)nnc3-c3ccccc3)c2)cc1	529 nM	–
CN(C)CCNC(=O)c1cc(-c2ccccc2)on1	–	-3.96% (inactive)
c1ccc(-c2nnc(-c3ccccn3)nc2N2CCC(C3CCCCC3)C2)cc1 (centres undefined)	535 nM	–
c1ccc(-c2ccc(CNc3nc(-c4ccccn4)nnc3-c3ccccc3)cc2)cc1	276 nM	–
c1ccc(-c2nnc(-c3ccccn3)nc2N2CCC(c3ccccc3)C2)cc1 (centres undefined)	1050 nM	–
c1ccc(-c2nnc(-c3ccccn3)nc2NCC2CCOCC2)cc1	6690 nM	–

SMILES	AC40 [1]	activation [2]
O=C(NCCCO)c1cc(-c2ccccc2)on1	15700 nM	–
Cc1cccc(Nc2nc(-c3ccccn3)nnc2-c2ccccc2)n1	2980 nM	–
CC(Nc1nc(-c2ccccn2)nnc1-c1ccccc1)c1ccccc1 (centres undefined)	1550 nM	–
Cc1ccc(CNc2nc(-c3ccccn3)nnc2-c2ccccc2)cc1	1010 nM	–
Cn1c(NC(=O)c2cc(-c3ccccc3)on2)nc2ccccc21	–	-8.77% (inactive)
Cc1ccc(CNC(=O)c2cc(-c3ccccc3)on2)cc1	–	-2.87% (inactive)
CC(C)(C)c1ccc(CNc2nc(-c3ccccn3)nnc2-c2ccccc2)cc1	401 nM	–
O=C(Nc1nc2ccccc2s1)c1cc(-c2ccccc2)on1	> 38000 nM (inactive)	–
COc1ccccc1N1CCN(Cc2ccc(O)c3ncccc23)CC1	384 nM	–
O=C(NCc1ccccc1)c1cc(-c2ccccc2)on1	–	-3.24% (inactive)
Cc1cccc(CNC(=O)c2cc(-c3ccccc3)on2)c1	–	9.8% (inactive)
C[C@H](Nc1nc(-c2ccccn2)nnc1-c1ccccc1)C1CCCCC1	1060 nM	–
COc1ccc(CNc2nc(-c3ccccn3)nnc2-c2ccccc2)cc1	1240 nM	–
O=C(Nc1nnc(-c2ccccc2)s1)c1cc(-c2ccccc2)on1	–	2.88% (inactive)
O=C(NCC1CC1)c1cc(-c2ccccc2)on1	24900 nM	–
O=C(Nc1ccc2ccccc2n1)c1cc(-c2ccccc2)on1	–	6.04% (inactive)
c1ccc(-c2nnc(-c3ccccn3)nc2NCCCN2CCOCC2)cc1	6440 nM	–
N#CC1(c2ccccc2)CCN(Cc2ccc(O)c3ncccc23)CC1	31900 nM	–
OCC1CCN(Cc2ccc(O)c3ncccc23)CC1	2600 nM	–
CC(C)(C)CCNC(=O)c1cc(-c2ccccc2)on1	> 38000 nM (inactive)	–
Cn1c(-c2ccccc2)cnc1NC(=O)c1cc(-c2ccccc2)on1	24600 nM	–
c1ccc(CNc2nc(-c3ccccn3)nnc2-c2ccccc2)cc1	1450 nM	–
